# Screening results: PubChem, The Scripps Research Institute Molecular Screening Center
# TCR CD3 inh: inhibitors of human TCR-CD3 interaction, primary screen, biochemical, fluorescence, TAMRA-labeled TCR probe; inhibition, % at 9.4 µM; 0.37% of 360,000 active; in the data active = inhibition above about 19%;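 note: recombinant mutant TCR 2C K166C tagged with TAMRA read by polarization; 0% = receptor in buffer alone and 100% = receptor with positive control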
# rCAG RNA binder: binders of r(CAG) RNA repeats, primary screen, biochemical, fluorescence | inhibition, % at 3 µM | 1.3% of 370,000 active | AID 651821, 2012 | r(CAG) RNA repeat, TO-PRO-1 dye displacement fluorescence;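 active = inhibition above the plate cutoff, the mean of all test compounds on that plate plus 3 SD, cut at about 35% in these data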;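 note: 0% = DMSO alone and 100% = 100 µM mitoxantrone as full dye displacement; higher means more dye released from RNA so lower well fluorescence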
# PRMT1 inh: PRMT1 methyltransferase inhibitors, primary screen, biochemical, fluorescence polarization. Protein arginine N-methyltransferase 1 (Homo sapiens), Q99873. recombinant PRMT1, activity-based probe fluorescence polarization. inhibition, % at 2.79 µM. 1.3% of 370,000 active. AID 652257, 2013;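 active = inhibition above about 21% made by adding two undisclosed values, limit read from the data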
# SIAE inh: human SIAE inhibitors, primary screen, biochemical, fluorescence polarization, FP-Rh probe, 1536-well HTS. Sialate O-acetylesterase (Homo sapiens), Q9HAT2. SIAE FP-Rh probe binding. 0.69% of 370,000 active. inhibition, % at 9.66 µM;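 active = inhibition above a cutoff: mean of compounds within the control limits plus 3 SD of those, cut at about 17% in these data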;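 note: 0% = plate median of compound wells and 100% = probe without SIAE protein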
# Target sequence (Q9HAT2 whole entry, looked up): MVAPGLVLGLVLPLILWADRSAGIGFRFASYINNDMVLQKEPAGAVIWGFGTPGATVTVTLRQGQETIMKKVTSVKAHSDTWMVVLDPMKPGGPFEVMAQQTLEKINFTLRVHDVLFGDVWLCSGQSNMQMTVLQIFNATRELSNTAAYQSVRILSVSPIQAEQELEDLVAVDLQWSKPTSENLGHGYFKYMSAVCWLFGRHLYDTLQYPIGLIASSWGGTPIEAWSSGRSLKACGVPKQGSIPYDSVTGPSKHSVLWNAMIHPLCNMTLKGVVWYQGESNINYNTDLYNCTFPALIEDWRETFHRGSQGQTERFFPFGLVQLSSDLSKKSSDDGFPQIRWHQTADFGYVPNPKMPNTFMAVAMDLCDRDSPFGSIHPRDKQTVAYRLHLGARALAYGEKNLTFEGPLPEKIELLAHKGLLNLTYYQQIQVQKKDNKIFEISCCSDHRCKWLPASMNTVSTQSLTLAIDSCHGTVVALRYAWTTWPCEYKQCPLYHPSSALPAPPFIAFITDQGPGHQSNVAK
# mABHD4 FP: ABHD4 inhibitors, primary screen, biochemical, fluorescence polarization, mouse | inhibition, % at 8.92 µM | AID 720543, 2013 | 0.54% of 370,000 active | purified mABHD4, FP-Rh probe fluorescence polarization;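 active = inhibition exceeding the mean over every tested compound plus 3 SD, cut at about 30% in these data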;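 note: 0% = plate median of compound wells and 100% = S159A mutant with DMSO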
#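 Material: mouse ABHD4 enzyme, wild type; Benchmarks: S159A mutant high control, sample median low control; Buffer or medium: HEPES pH 7.0, NaCl, Pluronic buffer; Signal: fluorescence polarization; Read-out: percent inhibition of probe binding, normalized to plate controls; Timing: pre-incubation 45 min, probe exposure 60 min, at 25 °C; Dosing: 8.92 µM, single dose.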
# rCAG binder conf: small molecules binding CAG repeat RNA – biochemical, fluorescence, confirmation. inhibition, % at 3 µM. 70% of 4,300 active. shares compounds with rCAG RNA binder. r(CAG) RNA repeat, TO-PRO-1 dye displacement fluorescence;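 active = inhibition above a per-plate cutoff, the mean inhibition of sample wells plus 3 SD, cut at about 35% in these data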;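 note: loss of TO-PRO-1 fluorescence as compound displaces dye from 1x1 AA loop RNA; 0% = DMSO only wells and 100% = 100 µM mitoxantrone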
# DNA CAG counter: displacement of TO-PRO-1 from CAG DNA duplex, counter-screen for rCAG RNA repeat binder project, biochemical, fluorescence, TO-PRO-1 dye, d(CAG) DNA oligo; shares compounds with rCAG RNA binder; d(CAG) DNA oligo TO-PRO-1 dye displacement; inhibition, % at 3 µM; 94% of 4,300 active; AID 652068, 2013;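 active = inhibition above its plate's cutoff, the mean test-well inhibition plus 3 SD, cut at about 4.8% in these data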;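 note: 0% = DNA dye mix with DMSO and 100% = 100 µM mitoxantrone; hits displace the dye from DNA and so lower well fluorescence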
# dCAG dye DR: inhibitors of DNA CAG/GTC TO-PRO-1 complex, dose response, counter-screen for rCAG RNA repeat binder project, biochemical, fluorescence, TO-PRO-1 dye. shares compounds with rCAG RNA binder. DNA CAG/GTC duplex TO-PRO-1 dye displacement fluorescence. IC50, µM. 20% of 250 active. AID 686960, 2013; in the data active = IC50 below about 10 µM
# Starred values were filed as active, the others as inactive; i = inactive; . = no result given. Compounds with a hit are over-represented: about 3.3% of the library has one in this group of screens.
SMILES,TCR CD3 inh,rCAG RNA binder,PRMT1 inh,SIAE inh,mABHD4 FP,rCAG binder conf,DNA CAG counter,others
COc1ccc(OC)c(/C=C2\SC(=S)N(NS(=O)(=O)c3ccccc3)C2=O)c1,-2,87*,-3,1,-10,67*,30*,
CCC(=O)N1CCc2cc(Br)c(S(=O)(=O)N3CCC(C(=O)NC(C)(C)C)CC3)cc21,.,2,1,12,-2,.,.,
COc1ccc(/C=C2/SC(=S)N(Cc3ccccc3)C2=O)cc1O,-11,44*,10,1,-9,26,14*,
COC(=O)c1ccc(COc2ccc(/C=C(\C#N)c3nc4ccccc4[nH]3)cc2OC)o1,3,18,-5,-54,-36,.,.,
CCC(C(=O)O)N1C(=O)/C(=C/C(C)=C/c2ccccc2)SC1=S (stereo unspecified),-3,61*,3,0,-8,76*,31*,dCAG dye DR=i
COc1ccc(-c2nn(-c3ccccc3)cc2/C=C2/SC(=S)N(CCC(=O)O)C2=O)cc1,5,20,3,-14,6,.,.,
CSc1nc(=S)c2[nH]c(=S)[nH]c2[nH]1,7,65*,88*,-17,-3,68*,30*,dCAG dye DR=9.3*
COc1ccc(-c2csc(NC(=O)c3ccccc3NS(=O)(=O)c3ccc(F)c(F)c3)n2)cc1,2,89*,2,-25,-46,90*,75*,
C=C(C)C(=O)Nc1ccc(OC(F)(F)C(F)F)c(NC(=O)C(=C)C)c1,0,44*,0,0,1,0,-2,
O=C(O)CN1C(=O)/C(=C\c2cccc(OCc3ccc(F)cc3)c2)SC1=S,1,81*,4,-6,-6,80*,44*,
O=C(O)c1cc(S(=O)(=O)N2CCCCC2)sc1Cl,-4,-1,2,2,0,.,.,
CC(C)C(OC(=O)C1=Cc2ccccc2OC1)C(=O)NCC1CCCO1 (stereo unspecified),1,35*,12,10,21,48*,17*,
O=C(O)c1cc(S(=O)(=O)N2CCN(C(c3ccccc3)c3ccccc3)CC2)ccc1Cl,4,55*,0,-6,1,49*,17*,
CCN=C1SC(CC(=O)Nc2ccc(C(F)(F)F)cc2)C(=O)N1CC (stereo unspecified),-1,-4,-1,-6,-2,.,.,
CCOc1ccc(-n2c(C)cc(C(=O)NS(=O)(=O)c3ccc(C)cc3)c2C)cc1,-3,-1,2,-2,1,.,.,
N#Cc1c(Cl)c(Cl)c2nnc(-c3ccc(Br)cc3)n2c1Cl,7,44*,8,-8,-11,40*,11*,
COc1ccc(-c2cc(C(=O)O)c(C)o2)cc1OC,7,2,2,6,5,.,.,
C=CCOc1cccc(C2C(C(=O)c3cc4ccccc4o3)=C(O)C(=O)N2c2cc(C)on2)c1 (stereo unspecified),-7,66*,5,-2,-13,76*,40*,
Cc1cccc(-c2ccc3c(c2)C2CC3CCN2Cc2ccc3c(c2)OCO3)c1 (stereo unspecified),-4,5,3,-1,-2,.,.,
CCCc1cc(=O)oc2c(CN3CCCC3)c(O)ccc12,1,1,-2,3,3,.,.,
CC(C)(C)N(NC(=O)NCCCl)C(=O)c1ccccc1Cl,.,2,-2,-5,-1,.,.,
O=C(O)/C(=C\c1ccc(Cl)c([N+](=O)[O-])c1)c1ccc(S(=O)(=O)N2CCCC2)s1,8,71*,23*,-14,20,47*,15*,
N#CCC[C@@H]1CC[C@]2(CCCN(C(=O)c3cccnc3)C2)O1,.,0,-7,1,3,.,.,
COC(=O)[C@]12C[C@H](CC(=O)N3CCOCC3)C(=O)N(CCc3ccc(OC)c(OC)c3)C1=C[C@H](C(C)C)O[C@@H]2C1CC1,.,-2,-6,3,2,.,.,
CC(C)(C)NC(=O)C(c1ccc(-c2ccccc2)cc1)n1c(=O)c(-c2ccccc2)nc2ccccc21 (stereo unspecified),4,9,0,-12,-13,.,.,
SMILES,TCR CD3 inh,rCAG RNA binder,PRMT1 inh,SIAE inh,mABHD4 FP,rCAG binder conf,DNA CAG counter,others
O=C(Nc1ccc(S(=O)(=O)Nc2nccs2)cc1)c1nn(-c2ccc(F)cc2)ccc1=O,-1,46*,7,-14,16,45*,20*,
N#Cc1c(NC(=O)CSc2ncnc3sccc23)oc(-c2ccco2)c1-c1ccco1,1,44*,20,1,7,55*,24*,dCAG dye DR=i
Cc1ccc(NC(=O)Nc2cccc(Cl)c2)c(C(=O)O)c1,0,47*,2,-10,3,21,3,
CSc1nc2c(=O)[nH]cnc2s1,2,2,1,0,7,.,.,
COC(=O)[C@]12C[C@H](CC(=O)N3CCSCC3)C(=O)N(Cc3ccco3)C1=C[C@H](C(C)(C)C)O[C@@H]2C,.,1,5,-4,5,.,.,
CC(C)Oc1ccc(C(=O)Nc2nc3ccccc3[nH]2)cc1,-7,-1,1,3,3,.,.,
COc1ccc2nc(N3C(=O)C(O)=C(C(=O)c4ccco4)C3c3ccccc3OC)sc2c1 (stereo unspecified),4,39*,0,-6,-17,57*,21*,
CCc1ccc([C@H]2C(C(=O)O)=C[C@@H](C(C)(C)C)N2S(=O)(=O)c2ccc(C)cc2)cc1,-7,52*,3,-3,-8,49*,18*,
Cc1ccc(S(=O)(=O)N2[C@@H](c3ccc(Cl)cc3)C(C(=O)O)=CC[C@H]2c2cccs2)cc1,-1,67*,3,5,6,54*,17*,
CCOC(=O)C1=C(C)N=c2sc(=Cc3cc(Cl)c(OCC(=O)O)c(OC)c3)c(=O)n2C1c1ccccc1Cl (stereo unspecified),-21,22,9,-27,3,.,.,
CCn1c2ccccc2c2cc(NC(=O)c3cccc([N+](=O)[O-])c3)ccc21,-3,17,1,8,-2,.,.,
